pIC50: −log10 of the molar value. One block for each compound: values may come before it. The source made the active and inactive calls. No cut-off for these calls is given here.
Tests used:
[1] = AUC in C57BL/6J mouse at 30 mg/kg, po by LC-MS/MS analysis; type: ADME, organism-based; conditions: in vivo
[2] = molecular target: Tyrosine-protein kinase Lyn (Homo sapiens) (UniProt P07948); assay: Inhibition of LYN (unknown origin) at 0.078 uM relative to control
Homo sapiens = species on record: Homo sapiens; assay: Inhibition of PKA (unknown origin) at 0.078 uM relative to control
[3] = Cmax in C57BL/6J mouse at 30 mg/kg, po by LC-MS/MS analysis; type: ADME, organism-based; design: dose 30 mg/kg, route oral; conditions: in vivo
Mus musculus = assay: Antiinflammatory activity in C57BL/6J mouse assessed as reduction in recombinant mouse IL-6 induced serum hepcidin level at 30 mg/kg, po pretreated for 30 mins followed by IL-6 challenge measured after 4 hrs by LC-MS/MS analysis; type: functional, organism-based
Procedure, shortened: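 9-week-old male C57BL/6J mice were dosed orally at 30 mg/kg (0.5% methylcellulose suspension, n = 4) 30 min before intravenous mouse IL-6. Blood was taken 4 h after IL-6 and serum hepcidin was measured. Groups were compared by t-test against saline-treated and 0.5% MC vehicle-treated groups.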

[4] = Lipophilicity, log D of the compound; type: physicochemical; conditions: octanol/water
[5] = Tmax in C57BL/6J mouse at 30 mg/kg, po by LC-MS/MS analysis; type: ADME, organism-based; conditions: in vivo
[6] = Metabolic stability in mouse liver microsomes assessed as parent compound remaining at 1 uM after 0.5 hrs by LC-MS/MS analysis; type: ADME, microsome; conditions: read-out: Stability
HepG2 = assay: Inhibition of human recombinant BMP6-stimulated hepcidin mRNA expression in human HepG2 cells after 6 hrs by qRT-PCR analysis; type: functional, cell-based; conditions: HepG2, 6 h
[7] = molecular target: Tyrosine-protein kinase Lyn (Homo sapiens) (UniProt P07948); assay: Inhibition of LYN (unknown origin) at 0.49 uM relative to control
[8] = molecular target: BDNF/NT-3 growth factors receptor (Homo sapiens) (UniProt Q16620); assay: Inhibition of NTRK2 (unknown origin) at 0.49 uM relative to control
[9] = tested on: Tyrosine-protein kinase ABL1 (Homo sapiens), P00519 [H396P]; assay: Inhibition of Abl H396P mutant (unknown origin) at 0.49 uM relative to control
[10] = molecular target: Platelet-derived growth factor receptor alpha (Homo sapiens) (UniProt P16234); assay: Inhibition of PDGFR alpha (unknown origin) at 0.49 uM relative to control
[11] = molecular target: Vascular endothelial growth factor receptor 2 (Homo sapiens) (UniProt P35968); assay: Inhibition of KDR (unknown origin) at 0.49 uM relative to control
[12] = tested on: Platelet-derived growth factor receptor alpha (Homo sapiens), P16234 [D842V]; assay: Inhibition of PDGFRA D842V mutant (unknown origin) at 0.49 uM relative to control
[13] = molecular target: Casein kinase I isoform gamma-3 (Homo sapiens) (UniProt Q9Y6M4); assay: Inhibition of CSNK1G3 (unknown origin) at 0.49 uM relative to control
[14] = molecular target: Cytoplasmic tyrosine-protein kinase BMX (Homo sapiens) (UniProt P51813); assay: Inhibition of BMX (unknown origin) at 0.49 uM relative to control
[15] = molecular target: MAP kinase-interacting serine/threonine-protein kinase 2 (Homo sapiens) (UniProt Q9HBH9); assay: Inhibition of MNK2 (unknown origin) at 0.49 uM relative to control
[16] = molecular target: Serine/threonine-protein kinase pim-3 (Homo sapiens) (UniProt Q86V86); assay: Inhibition of PIM3 (unknown origin) at 0.49 uM relative to control
[17] = molecular target: Ephrin type-A receptor 8 (Homo sapiens) (UniProt P29322); assay: Inhibition of EPHA8 (unknown origin) at 0.49 uM relative to control
[18] = molecular target: Platelet-derived growth factor receptor beta (Homo sapiens) (UniProt P09619); assay: Inhibition of PDGFR beta (unknown origin) at 0.49 uM relative to control
[19] = molecular target: CDK4/Cyclin D3 (Homo sapiens) (UniProt P11802+P30281); assay: Inhibition of CDK4/CyclinD3 (unknown origin) at 0.49 uM relative to control; type: protein-complex assay
[20] = molecular target: Calcium/calmodulin-dependent protein kinase type II subunit alpha (Homo sapiens) (UniProt Q9UQM7); assay: Inhibition of CaMK2a (unknown origin) at 0.45 uM relative to control
[21] = molecular target: Dual specificity protein kinase CLK2 (Homo sapiens) (UniProt P49760); assay: Inhibition of CLK2 (unknown origin) at 0.45 uM relative to control
[22] = tested on: Hepatocyte growth factor receptor (Homo sapiens), P08581 [M1250T]; assay: Inhibition of MET M1250T mutant (unknown origin) at 0.45 uM relative to control
[23] = molecular target: Dual specificity tyrosine-phosphorylation-regulated kinase 1A (Homo sapiens) (UniProt Q13627); assay: Inhibition of DYRK1a (unknown origin) at 0.45 uM relative to control
[24] = molecular target: Vascular endothelial growth factor receptor 3 (Homo sapiens) (UniProt P35916); assay: Inhibition of FLT4 (unknown origin) at 0.45 uM relative to control
[25] = tested on: Epidermal growth factor receptor (Homo sapiens), P00533 [L858R,T790M]; assay: Inhibition of EGFR T790M/L858R double mutant (unknown origin) at 0.45 uM relative to control
[26] = molecular target: Ephrin type-B receptor 2 (Homo sapiens) (UniProt P29323); assay: Inhibition of EPHB2 (unknown origin) at 0.45 uM relative to control
[27] = molecular target: Fibroblast growth factor receptor 4 (Homo sapiens) (UniProt P22455); assay: Inhibition of FGFR4 (unknown origin) at 0.45 uM relative to control
[28] = molecular target: Insulin receptor (Homo sapiens) (UniProt P06213); assay: Inhibition of INSR (unknown origin) at 0.45 uM relative to control
[29] = molecular target: T1, Serine/threonine-protein kinase Chk1 (Homo sapiens) (UniProt O14757); assay: Inhibition of CHK1 (unknown origin) at 0.45 uM relative to control
T1 sequence (whole entry): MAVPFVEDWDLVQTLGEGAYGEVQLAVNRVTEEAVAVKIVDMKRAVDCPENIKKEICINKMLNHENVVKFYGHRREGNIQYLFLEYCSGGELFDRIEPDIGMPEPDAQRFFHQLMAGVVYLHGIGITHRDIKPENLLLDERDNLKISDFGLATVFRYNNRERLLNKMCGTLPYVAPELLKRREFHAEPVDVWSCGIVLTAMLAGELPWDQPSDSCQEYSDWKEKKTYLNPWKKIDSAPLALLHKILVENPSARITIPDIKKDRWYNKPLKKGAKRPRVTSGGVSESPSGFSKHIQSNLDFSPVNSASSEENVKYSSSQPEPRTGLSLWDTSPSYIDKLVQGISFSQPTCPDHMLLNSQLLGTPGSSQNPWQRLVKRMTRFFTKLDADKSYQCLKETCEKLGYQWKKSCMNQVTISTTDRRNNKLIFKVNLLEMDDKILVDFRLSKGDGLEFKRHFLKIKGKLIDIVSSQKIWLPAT

[30] = molecular target: Hepatocyte growth factor receptor (Homo sapiens) (UniProt P08581); assay: Inhibition of MET (unknown origin) at 0.45 uM relative to control

Tyrosine-protein kinase Lyn (Homo sapiens), sequence (P07948 2-512 limits assumed): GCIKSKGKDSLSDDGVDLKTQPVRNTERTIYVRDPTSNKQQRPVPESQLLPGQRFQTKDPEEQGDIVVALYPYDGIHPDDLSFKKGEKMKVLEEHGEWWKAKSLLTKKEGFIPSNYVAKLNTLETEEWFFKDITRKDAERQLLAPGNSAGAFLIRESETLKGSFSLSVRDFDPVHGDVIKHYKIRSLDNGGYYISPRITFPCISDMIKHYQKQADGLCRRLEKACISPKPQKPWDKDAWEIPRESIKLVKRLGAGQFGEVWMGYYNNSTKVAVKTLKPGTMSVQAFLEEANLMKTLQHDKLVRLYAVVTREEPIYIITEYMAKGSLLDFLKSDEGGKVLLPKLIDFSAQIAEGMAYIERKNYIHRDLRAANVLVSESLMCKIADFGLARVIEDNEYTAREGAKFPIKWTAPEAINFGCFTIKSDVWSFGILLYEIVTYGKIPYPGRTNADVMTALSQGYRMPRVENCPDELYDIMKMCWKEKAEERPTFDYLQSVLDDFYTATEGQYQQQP
Ephrin type-B receptor 2 (Homo sapiens), sequence (P29323 whole entry): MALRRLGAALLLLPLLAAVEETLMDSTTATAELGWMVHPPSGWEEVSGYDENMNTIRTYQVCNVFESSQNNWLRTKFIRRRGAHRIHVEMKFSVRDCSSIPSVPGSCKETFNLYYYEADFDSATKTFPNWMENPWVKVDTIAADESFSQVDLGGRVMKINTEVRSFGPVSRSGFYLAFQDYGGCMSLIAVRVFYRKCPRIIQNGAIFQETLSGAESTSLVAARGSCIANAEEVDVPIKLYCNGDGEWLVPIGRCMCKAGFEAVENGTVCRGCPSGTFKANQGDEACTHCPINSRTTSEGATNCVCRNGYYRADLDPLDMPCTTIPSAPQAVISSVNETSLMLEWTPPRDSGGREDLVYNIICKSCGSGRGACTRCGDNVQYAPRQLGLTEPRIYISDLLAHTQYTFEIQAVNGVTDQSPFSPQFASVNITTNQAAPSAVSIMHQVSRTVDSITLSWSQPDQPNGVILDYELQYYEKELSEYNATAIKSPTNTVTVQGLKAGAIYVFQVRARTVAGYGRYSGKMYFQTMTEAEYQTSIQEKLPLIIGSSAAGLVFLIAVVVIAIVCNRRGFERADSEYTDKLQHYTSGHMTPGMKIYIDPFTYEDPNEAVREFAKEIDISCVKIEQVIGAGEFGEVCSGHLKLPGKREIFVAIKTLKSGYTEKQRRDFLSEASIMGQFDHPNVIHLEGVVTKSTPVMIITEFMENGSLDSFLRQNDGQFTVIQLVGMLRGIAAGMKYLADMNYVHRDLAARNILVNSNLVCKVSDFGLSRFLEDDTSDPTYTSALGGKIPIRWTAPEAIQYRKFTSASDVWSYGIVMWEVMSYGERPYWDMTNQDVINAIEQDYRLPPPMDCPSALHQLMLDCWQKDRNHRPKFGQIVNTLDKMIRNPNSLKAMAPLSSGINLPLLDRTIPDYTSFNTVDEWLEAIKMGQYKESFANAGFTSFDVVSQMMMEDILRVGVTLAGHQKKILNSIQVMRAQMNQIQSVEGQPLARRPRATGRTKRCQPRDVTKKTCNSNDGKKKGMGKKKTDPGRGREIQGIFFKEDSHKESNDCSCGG
BDNF/NT-3 growth factors receptor (Homo sapiens), sequence (Q16620 32-822 limits assumed): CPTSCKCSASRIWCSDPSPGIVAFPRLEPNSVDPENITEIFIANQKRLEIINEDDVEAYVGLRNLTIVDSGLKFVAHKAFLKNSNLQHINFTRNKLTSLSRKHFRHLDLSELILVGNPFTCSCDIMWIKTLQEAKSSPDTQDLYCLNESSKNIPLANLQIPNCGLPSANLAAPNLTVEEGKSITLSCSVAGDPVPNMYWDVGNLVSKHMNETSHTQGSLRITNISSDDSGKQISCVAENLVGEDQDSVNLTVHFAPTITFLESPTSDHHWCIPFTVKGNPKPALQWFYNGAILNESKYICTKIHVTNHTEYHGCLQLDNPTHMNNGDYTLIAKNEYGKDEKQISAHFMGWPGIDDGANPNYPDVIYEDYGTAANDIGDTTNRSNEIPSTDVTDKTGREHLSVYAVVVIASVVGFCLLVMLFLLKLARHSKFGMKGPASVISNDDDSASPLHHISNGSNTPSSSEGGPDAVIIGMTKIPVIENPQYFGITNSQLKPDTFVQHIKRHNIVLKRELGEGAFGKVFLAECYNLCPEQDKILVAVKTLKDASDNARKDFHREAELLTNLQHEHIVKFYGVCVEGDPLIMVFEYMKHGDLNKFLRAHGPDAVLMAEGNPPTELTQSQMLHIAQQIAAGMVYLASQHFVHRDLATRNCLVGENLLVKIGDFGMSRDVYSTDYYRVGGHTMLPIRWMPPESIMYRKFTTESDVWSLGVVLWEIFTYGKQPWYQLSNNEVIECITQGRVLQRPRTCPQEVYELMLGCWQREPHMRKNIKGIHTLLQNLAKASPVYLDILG
Casein kinase I isoform gamma-3 (Homo sapiens), sequence (Q9Y6M4 whole entry, looked up, canonical isoform): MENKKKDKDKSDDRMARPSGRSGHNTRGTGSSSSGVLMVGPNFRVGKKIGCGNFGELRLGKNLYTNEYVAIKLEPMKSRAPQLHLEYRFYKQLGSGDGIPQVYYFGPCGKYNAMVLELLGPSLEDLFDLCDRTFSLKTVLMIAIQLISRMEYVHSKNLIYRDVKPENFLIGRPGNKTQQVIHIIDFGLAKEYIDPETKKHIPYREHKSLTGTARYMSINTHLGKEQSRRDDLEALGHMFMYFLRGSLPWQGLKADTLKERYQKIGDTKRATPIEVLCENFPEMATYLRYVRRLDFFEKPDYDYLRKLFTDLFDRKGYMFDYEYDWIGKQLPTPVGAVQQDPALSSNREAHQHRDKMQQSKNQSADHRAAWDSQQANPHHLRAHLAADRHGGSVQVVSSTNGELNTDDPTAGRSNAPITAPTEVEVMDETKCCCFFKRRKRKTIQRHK
Hepatocyte growth factor receptor (Homo sapiens), P08581 [M1250T], sequence (P08581 whole entry M1250T): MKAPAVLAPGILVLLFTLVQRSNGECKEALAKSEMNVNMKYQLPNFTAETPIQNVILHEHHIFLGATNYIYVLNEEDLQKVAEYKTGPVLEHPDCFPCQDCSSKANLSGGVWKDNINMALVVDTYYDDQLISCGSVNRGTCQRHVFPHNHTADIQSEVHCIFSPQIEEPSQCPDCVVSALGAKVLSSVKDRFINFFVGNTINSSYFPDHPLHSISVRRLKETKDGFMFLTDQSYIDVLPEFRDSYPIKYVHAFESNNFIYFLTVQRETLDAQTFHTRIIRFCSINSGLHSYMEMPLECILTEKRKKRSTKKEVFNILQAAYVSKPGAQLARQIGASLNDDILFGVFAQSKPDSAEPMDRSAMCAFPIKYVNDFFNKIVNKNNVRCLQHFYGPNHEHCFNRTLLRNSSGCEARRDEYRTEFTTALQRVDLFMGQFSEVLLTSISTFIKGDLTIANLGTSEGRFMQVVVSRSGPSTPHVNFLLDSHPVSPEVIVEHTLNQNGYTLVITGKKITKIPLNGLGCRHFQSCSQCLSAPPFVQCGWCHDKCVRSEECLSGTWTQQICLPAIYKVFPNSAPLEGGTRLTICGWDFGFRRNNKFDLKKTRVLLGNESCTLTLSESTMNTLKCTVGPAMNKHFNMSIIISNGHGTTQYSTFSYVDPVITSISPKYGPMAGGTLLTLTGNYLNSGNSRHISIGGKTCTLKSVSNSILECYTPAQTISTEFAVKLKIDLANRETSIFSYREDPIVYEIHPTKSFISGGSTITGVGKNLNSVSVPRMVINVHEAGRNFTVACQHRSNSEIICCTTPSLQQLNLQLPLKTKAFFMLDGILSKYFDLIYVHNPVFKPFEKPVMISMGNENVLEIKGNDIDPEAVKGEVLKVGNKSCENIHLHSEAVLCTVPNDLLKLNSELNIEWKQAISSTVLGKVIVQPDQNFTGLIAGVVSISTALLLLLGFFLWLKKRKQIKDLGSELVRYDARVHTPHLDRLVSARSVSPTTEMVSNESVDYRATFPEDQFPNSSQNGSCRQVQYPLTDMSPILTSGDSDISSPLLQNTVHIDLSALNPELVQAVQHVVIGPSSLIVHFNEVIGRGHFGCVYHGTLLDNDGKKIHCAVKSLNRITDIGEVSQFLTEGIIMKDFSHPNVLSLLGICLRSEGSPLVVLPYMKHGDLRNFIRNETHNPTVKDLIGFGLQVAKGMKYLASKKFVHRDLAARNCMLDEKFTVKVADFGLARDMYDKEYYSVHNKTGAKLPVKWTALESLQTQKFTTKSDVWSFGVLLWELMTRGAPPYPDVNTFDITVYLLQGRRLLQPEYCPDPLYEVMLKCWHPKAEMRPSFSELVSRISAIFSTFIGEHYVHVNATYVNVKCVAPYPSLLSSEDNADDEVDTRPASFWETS
Cytoplasmic tyrosine-protein kinase BMX (Homo sapiens), sequence (P51813 whole entry): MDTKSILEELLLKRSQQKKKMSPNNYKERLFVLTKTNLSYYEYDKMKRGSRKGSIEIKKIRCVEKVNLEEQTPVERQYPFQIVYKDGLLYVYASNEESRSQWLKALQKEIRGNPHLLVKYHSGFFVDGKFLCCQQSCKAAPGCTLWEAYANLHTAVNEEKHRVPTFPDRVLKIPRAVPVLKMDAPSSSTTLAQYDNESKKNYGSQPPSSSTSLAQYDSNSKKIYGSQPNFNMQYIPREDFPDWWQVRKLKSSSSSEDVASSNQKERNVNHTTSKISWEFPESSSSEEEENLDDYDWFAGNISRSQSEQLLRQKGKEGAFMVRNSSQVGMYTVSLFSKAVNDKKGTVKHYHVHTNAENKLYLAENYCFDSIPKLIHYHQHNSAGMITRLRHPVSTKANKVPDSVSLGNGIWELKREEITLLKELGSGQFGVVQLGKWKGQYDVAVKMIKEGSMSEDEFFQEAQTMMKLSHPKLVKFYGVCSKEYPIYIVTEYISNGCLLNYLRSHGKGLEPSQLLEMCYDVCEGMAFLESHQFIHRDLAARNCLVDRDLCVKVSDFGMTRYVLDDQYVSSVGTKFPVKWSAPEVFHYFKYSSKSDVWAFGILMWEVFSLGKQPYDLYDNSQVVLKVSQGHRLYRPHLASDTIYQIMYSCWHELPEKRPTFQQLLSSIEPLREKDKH

AUC [1]: 36200 ng·h/mL
inhibition [2]: -0.3%
inhibition (Homo sapiens): -2.3%
Cmax [3]: 9170 ng/mL
logD [4]: 2.5
Tmax [5]: 1 h
remaining at 0.5 h, 1 µM [6]: 87%
pIC50 (HepG2): 7.41
SMILES: COC(=O)Nc1noc2cc(-c3c(-c4ccccn4)n[nH]c3C)ccc12
Activity (Mus musculus): Active

inhibition [7]: 6.7%
inhibition [8]: 4.3%
inhibition [9]: 36.7%
inhibition [10]: 0.7%
inhibition [11]: 5%
inhibition [12]: 31.7%
inhibition [13]: 2.3%
inhibition [14]: -0.7%
inhibition [15]: -1.7%
inhibition [16]: -4%
inhibition [17]: -2.7%
inhibition [18]: 20%
inhibition [19]: -6.7%
pIC50 (HepG2): 6.54
SMILES: Cc1[nH]nc(C2CC2)c1-c1ccc2c(NC(=O)C3CC3)noc2c1

inhibition [20]: 2.7%
inhibition [21]: 9%
AUC [1]: 2550 ng·h/mL
inhibition [22]: 5%
inhibition [23]: 6.3%
inhibition [24]: 10%
Cmax [3]: 920 ng/mL
inhibition [25]: 1.3%
inhibition [26]: 6.7%
logD [4]: 2.4
inhibition [27]: 0.7%
inhibition [28]: 3%
Tmax [5]: 3.25 h
inhibition [29]: 2.3%
inhibition [30]: 5.7%
remaining at 0.5 h, 1 µM [6]: 80%
pIC50 (HepG2): 6.64
SMILES: Cc1n[nH]c(C)c1-c1ccc2c(NC(=O)c3ccc(N4CCN(C)CC4)cc3)n[nH]c2c1
Activity (Mus musculus): Active

Reference: ChEMBL document CHEMBL4052759, “Discovery of DS79182026: A potent orally active hepcidin production inhibitor” (Bioorg Med Chem Lett, 2017)
